Scp1 inh: blocks human Scp-1 phosphatase activity; Recombinant Scp1, phosphopeptide, malachite green phosphate absorbance; inhibition, % at 20 µM; actives 0.88% (n = 340,000); AID 493091;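 active = inhibition above about 50% at 20 µM, limit read from the data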
Target sequence (Q9GZU7 76-261 limits assumed): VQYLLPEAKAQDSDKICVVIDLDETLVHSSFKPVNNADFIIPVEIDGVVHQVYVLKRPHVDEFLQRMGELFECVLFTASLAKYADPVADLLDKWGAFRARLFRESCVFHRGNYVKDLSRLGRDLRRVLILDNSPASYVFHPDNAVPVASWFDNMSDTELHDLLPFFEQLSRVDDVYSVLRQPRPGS
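Times: enzyme reaction 45 min at room temperature, colour 5 min, stabilisation 30 min. Material: SCP-1 catalytic fragment, aa 76-261. Medium: Acidic Tris acetate buffer with magnesium and detergent. Signal: colorimetric free-phosphate detection, absorbance 630 nm. Read-out basis: % inhibition of SCP-1 phosphate liberation. Reagent: Phosphorylated 17-residue peptide substrate.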
LMPTP block: LMPTP (human) inhibition. P24666. recombinant LMPTP-A, OMFP fluorogenic substrate, fluorescence intensity. inhibition, % at 20 µM. actives 0.22% (n = 360,000). AID 651560;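 active = compounds that cut the enzyme signal by at least half of the control window in the single-dose screen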
Target sequence (P24666 whole entry, looked up): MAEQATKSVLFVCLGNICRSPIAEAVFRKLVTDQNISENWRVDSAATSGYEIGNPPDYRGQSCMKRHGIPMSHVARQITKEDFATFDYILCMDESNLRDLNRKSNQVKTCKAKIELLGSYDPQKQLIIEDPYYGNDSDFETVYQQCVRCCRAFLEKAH
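Assay system: LMPTP-A phosphatase enzyme | Input: 0.625 nM enzyme | Also added: Fluorogenic phosphatase substrate OMFP at 400 µM final | Compound dosing: One test concentration per compound, 20 µM, with 3% DMSO overall | Schedule: 50 min enzyme reaction at room temperature, protected from light | Signal: Fluorescence intensity | Benchmarks: no-enzyme and uninhibited controls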
SUMO1 PPI mod: modulators of human SUMO1-mediated protein-protein interactions. P63165. SUMO1 binding to a labelled peptide, TR-FRET, 1 h. inhibition, % at 20 µM. actives 0.33% (n = 360,000); in the data active = inhibition above about 37%
Target sequence (P63165 whole entry, looked up): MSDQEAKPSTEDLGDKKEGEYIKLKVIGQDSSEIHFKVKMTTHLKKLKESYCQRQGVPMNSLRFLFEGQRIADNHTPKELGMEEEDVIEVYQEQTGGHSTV
NadD block: blocks S. aureus nicotinate mononucleotide adenylyltransferase. purified NadD enzyme, colorimetric absorbance read-out. inhibition, % at 20 µM. actives 0.78% (n = 360,000). AID 602399; in the data active = inhibition above about 26%
STEP block: STEP (human) phosphatase inhibition; P54829; actives 0.25% (n = 360,000); inhibition, % at 20 µM; recombinant STEP, OMFP fluorogenic substrate, fluorescence;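 active = inhibition at 20 µM, scaled per plate between control wells, above about 37%, limit read from the data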
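System: STEP (striatal-enriched tyrosine phosphatase) enzyme, cell-free; medium: Bis-Tris pH 6.0 buffer with DTT, detergent; dosing: 20 µM, 1% DMSO; times: reaction 20 min, ambient temperature; detection: fluorescence, 480/540 nm; read-out basis: normalized % inhibition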
DNMT1 block: inhibitors of human DNMT1; P26358; DNMT1 molecular beacon, Hinp1I cleavage, fluorescence; actives 0.83% (n = 360,000); inhibition (reported as % activation of signal), % at 10 µM; in the data active = inhibition above about 50%
Large screens that a line does not name were inactive; ! = not confirmed by another sample. Most compounds without a hit are left out; they make up all but 2.4% or so of the library.

CCOc1ccc(CNC(=O)CS(=O)(=O)Cc2nc(-c3ccc(OC)cc3)oc2C)cc1	none
COc1cc([N+](=O)[O-])cc(/C=N/NC(=O)c2ccc(NC(=O)c3ccc(C)cc3)cc2)c1O	NadD block 82
CC[n+]1ccc2cc(OC)c(OC)cc2c1Cc1ccc(OC)c(OC)c1	Scp1 inh 96
CCCCSCCCNC(=O)Nc1ccc(CC)cc1	none
COCCN(C(=O)COC(=O)c1cc2c(s1)CCC2)c1c(N)n(Cc2ccccc2)c(=O)[nH]c1=O	Scp1 inh 88, LMPTP block 72, SUMO1 PPI mod 112, STEP block 96, DNMT1 block 101
O=C1C(Cc2ccccc2)Nc2ncnc(N3CCOCC3)c2N1Cc1ccc(Br)cc1 (stereo not given)	none
O=C(O)c1ccc(-c2ccc(/C=c3/sc4nc5ccccc5n4c3=O)o2)cc1Cl	Scp1 inh 98, SUMO1 PPI mod 39, STEP block 90, DNMT1 block 106
Cc1nc2ccc(NC(=O)c3cc([N+](=O)[O-])cc([N+](=O)[O-])c3Cl)cc2s1	NadD block 34
COc1ccc(OC)c(CN2CCN(C(=O)c3ccc(S(=O)(=O)Nc4ccccc4F)cc3)CC2)c1	none
N#CCCN1CCCN(CCC#N)CCN(CCC#N)CCCN(CCC#N)CC1	none
CCn1cc(C(=O)O)c(=O)c2cnc(N3CCN(C(=S)NC(=O)c4ccc(Cl)cc4Cl)CC3)nc21	LMPTP block 51
CCc1ccc(S(=O)(=O)/N=C2\C=C(NS(=O)(=O)c3ccccc3)C(=O)c3ccccc32)cc1	none
CCN(CC)c1ccc(NC(=O)Cn2ncc3c(C)n(Cc4ccccc4F)c(C)c3c2=O)c(C)c1	DNMT1 block 60.0
O=C1c2cccc3cc([N+](=O)[O-])cc(c23)C(=O)N1CCN1CCCC1	DNMT1 block 70
COc1ccc(CN2C(=O)C(CC(=O)NCc3cccs3)CC(C(=O)N(C)C)=C2C)cc1 (stereo not given)	none (no result: Scp1 inh)
Cc1ccc(C)c(-c2cc(C(=O)Nc3sc(C)c(C)c3C(N)=O)c3ccccc3n2)c1	NadD block 35
OC1(c2cccc(C(F)(F)F)c2)CCN(CCN2CCCCC2)CC1	none
CCSc1nc(C)nc2sc(C)c(C)c12	SUMO1 PPI mod 78.6
COc1cccc(/C=N/NC(=O)c2cc3cc([N+](=O)[O-])ccc3s2)c1O	LMPTP block 88, NadD block 43, STEP block 97, DNMT1 block 99
N=C1/C(=C\c2ccc(OC(=O)c3ccco3)cc2)C(=O)N=C2SC(N3CCCCC3)=NN12	none
COc1cccc(CNc2nc3cc(-c4ccc(C(=O)N5CCN(C)CC5)cc4)sc3c(=O)n2C)c1	none (no result: Scp1 inh)
Cc1cc(-c2csc(N)n2)c(C)n1-c1ccc(Cl)c(Cl)c1	NadD block 36
C/C(CC(=O)Nc1ccc(Cl)c(C(F)(F)F)c1)=N\NC(=O)c1cc2ccccc2cc1O	NadD block 36
Clc1ccc2c(c1)-c1ccccc1C1=NCCN12	DNMT1 block 51 (no result: Scp1 inh)
CCCCN(C(=O)c1cccc2c(=O)c(C)c(-c3ccccc3)oc12)c1ccccc1	none
CCC(C(=O)c1ccccc1)P(=O)(NN)c1ccccc1 (stereo not given)	none
c1cc2c3c(cccc3c1)NC1(CCCCC1)N2	NadD block 36
COc1ccc(CNc2ncnc3sccc23)cc1	none
CCOC(=O)c1sc(NC(=O)c2cc(-c3ccccc3)nc3ccccc23)c(C#N)c1C	NadD block 39
CCCCOC(=O)c1ccc(N=Nc2c(C)c(C#N)c(O)[nH]c2=O)cc1	NadD block 51.6
CC1=Nc2ccc(C)cc2/C1=C/c1c(N)n2oc(C)cc2nc1=O	DNMT1 block 56!
O=C(COC(=O)C12CC3CC(CC(Br)(C3)C1)C2)Nc1ccc2[nH]c(=O)[nH]c2c1	none
COc1ccc(NC(=O)Cn2ncc(Cl)c(Cl)c2=O)cc1S(=O)(=O)N1CCOCC1	Scp1 inh 99
CC(C)[C@H](NC(=O)CCCn1nnc2ccccc2c1=O)C(=O)O	none
CC1CCN(C(=O)NC(=O)c2ccc(Cl)cc2)CC1	none
CC[n+]1c(/C=C(\C)SC)sc2ccccc21	none
CC(C)C[C@@H](CNCC(=O)[C@H](Cc1ccccc1)NC(=O)c1[nH]cnc1C(=O)N[C@H](CN)CC(C)C)NC(=O)c1nc[nH]c1C(=O)N[C@@H](CC(=O)O)C(=O)O	SUMO1 PPI mod 47
COc1ccc(Cc2c3cc(OC)c(OC)cc3cc[n+]2C)cc1OC	Scp1 inh 101
O=C(N/N=C\c1c(O)ccc2ccccc12)c1ccc(S(=O)(=O)N2CCCCC2)cc1	NadD block 45.7
C[N+]1(CC(O)COCC2COc3ccccc3O2)CCOCC1 (stereo not given)	Scp1 inh 106
Cc1ccc(-c2nc(NCc3cccnc3)c3ccccc3n2)cc1	LMPTP block 63
CC(=O)CSc1nsc(SCC(C)=O)c1C#N	none
Fc1cccc(Cc2c(-c3ccco3)nc3ccc(Cl)cn23)c1	none (no result: Scp1 inh)
CN(C)CCCN=c1cc(-c2ccccc2)oc2ccc(Cl)cc12	DNMT1 block 52
Cc1ccc(C)c(NC(=O)CN(C)C(=O)C2=NNC(=O)CC2)c1	none
COc1ccccc1C(=O)COC(=O)c1cc(=O)[nH]c2ccccc12	none
Cc1nn(Cc2cccc(C(=O)NC(C)c3ccc(C(C)(C)C)cc3)c2)c(C)c1[N+](=O)[O-] (stereo not given)	none
CC(=O)Nc1ccc(S(=O)(=O)N[C@@H](C)C(=O)OCc2cc([N+](=O)[O-])cc3c2OCOC3)cc1	none
O=C(NCCCN1CCN(c2cccc(Cl)c2)CC1)c1nc(-c2ccncc2)no1	none
CCOc1ccc(C(=O)NCC(=O)NC(C)c2ccc(-n3ccnc3)cc2)cc1OCC (stereo not given)	SUMO1 PPI mod 45
Cc1ccc(C)c(S(=O)(=O)/N=C2\C=C(NS(=O)(=O)c3ccccc3)C(=O)c3ccccc32)c1	NadD block 29
CSc1nsc2nc(=O)c(/C=C3\C(C)=Nc4ccc(C)cc43)c(N)n12	none
COC(=O)c1cccc(-n2sc3ccccc3c2=O)c1	Scp1 inh 95
COc1ccccc1-c1cc2c(c3c1ccn3C)C1CCC2C1 (stereo not given)	none (no result: Scp1 inh)
Cc1ccccc1-n1c(SCC(=O)c2cc(C)n(C)c2C)nnc1-c1ccncc1	none
N#CC(C#N)=C1NC(N)=C(C#N)C(c2ccccc2)=C1C#N	SUMO1 PPI mod 40.5 (no result: Scp1 inh)
Brc1ccc2c(c1)-c1ccccc1C1=NCCN12	DNMT1 block 53 (no result: Scp1 inh)
C[N+]1(C2CCC3CCC2C3O)CCCC1 (stereo not given)	none
O=C(N/N=C/c1ccc([N+](=O)[O-])o1)c1cc(-c2ccncc2)nc2ccccc12	none
COc1cccc2sc3cc(C#Cc4ccccn4)ccc3c(=O)c12	none
CC1=CC(C)(C)N(C(=O)CSc2ncn[nH]2)c2ccc(C)cc21	SUMO1 PPI mod 43.2

Screens: PubChem BioAssay, Sanford-Burnham Center for Chemical Genomics
